# Published values from different studies.
# Organism: Pseudomonas aeruginosa
# Read-out: microbial growth
SMILES,assay,test system,setting,MIC [µg/mL]
COC(=O)c1cc(-c2cccc(NC(=S)Nc3cc(C(F)(F)F)cc(C(F)(F)F)c3)c2)on1,broth dilution,ATCC27853,,> 64
Oc1cc(Cl)ccc1Oc1ccc(Cl)cc1Cl,,,,> 25
CC1(C)S[C@@H]2[C@H](NC(=O)[C@H](N)c3ccccc3)C(=O)N2[C@H]1C(=O)O,broth dilution,ATCCBAA2108,drug-resistant strain,> 64
CC(=O)C1=C(O)C(CC(C)C)NC1=O (stereo not shown),,PA01,,> 200
C[n+]1c(/C=C/c2ccc(O)cc2)cc(/C=C2\Sc3ccccc3N2CCCN2CCCC2)c2ccccc21.[I-],broth dilution,ATCCBAA2108,drug-resistant strain,> 64
CC1(C)S[C@@H]2[C@H](NC(=O)C(C(=O)O)c3ccccc3)C(=O)N2[C@H]1C(=O)O (stereo partly shown),,,,50
CN[C@@H]1[C@H](O)[C@H](NC)[C@H]2O[C@@]3(O)C(=O)C[C@@H](C)O[C@H]3O[C@@H]2[C@H]1O,broth dilution,PAO1,,100
COC(=O)c1cc(-c2cccc(NC(=O)NCc3ccccc3)c2)on1,broth dilution,ATCC27853,,> 64
Cc1cc(/C=C2\Sc3ccccc3N2CCCN2CCC(C)CC2)c2ccccc2[n+]1C.[I-],broth dilution,ATCCBAA2108,drug-resistant strain,64
CC1(C)SC2C(NC(=O)C(NC(=O)C3=C(O)C(Cc4ccc([N+](=O)[O-])cc4)NC3=O)c3ccccc3)C(=O)N2C1C(=O)O (stereo not shown),,,,50
CN[C@H](CC(C)C)C(=O)N[C@H]1C(=O)N[C@@H](CC(N)=O)C(=O)N[C@H]2C(=O)N[C@H]3C(=O)N[C@H](C(=O)N[C@H](C(=O)O)c4cc(O)cc(O)c4-c4cc3ccc4O)[C@H](O)c3ccc(c(Cl)c3)Oc3cc2cc(c3O[C@@H]2O[C@H](CO)[C@@H](O)[C@H](O)[C@H]2O[C@H]2C[C@](C)(N)[C@H](O)[C@H](C)O2)Oc2ccc(cc2Cl)[C@H]1O,broth dilution,ATCCBAA2108,drug-resistant strain,> 64
COC(=O)c1cc(-c2cccc(NC(=S)Nc3ccccc3)c2)on1,broth dilution,ATCC27853,,> 64
CCCCCCC#Cc1cncc(-c2nnc(SCc3cc([N+](=O)[O-])cc([N+](=O)[O-])c3)n2C)c1,,,,≥ 20
CCCCCCCCCCCC(=O)OC[C@H]1O[C@@H](n2cc(C)c(=O)[nH]c2=O)C[C@@H]1OC(=O)c1ccc(C(C)(C)C)cc1,broth dilution,,,8
COC(=O)c1cc(-c2cccc(NC(=O)Nc3ccc(F)cc3F)c2)on1,broth dilution,ATCC27853,,> 64
CO[C@H]1/C=C/O[C@@]2(C)Oc3c(C)c(O)c4c(O)c(c(/C=N/N5CCN(C)CC5)c(O)c4c3C2=O)NC(=O)/C(C)=C\C=C\[C@H](C)[C@H](O)[C@@H](C)[C@@H](O)[C@@H](C)[C@H](OC(C)=O)[C@@H]1C,broth dilution,ATCCBAA2108,drug-resistant strain,> 64
